MMP-13 inhibitor – MMP13 (human) collagenase inhibition; P45452; MMP-13 fTHP FRET cleavage, Mca fluorescence; inhibition, % at 4 µM; 65,000 compounds, 0.07% hits;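 active means inhibition above the mean of compound-free control plate wells plus 3 SD, cut at about 14% in these data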;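 further: 0% = DMSO wells and 100% = wells with reference MMP-13 inhibitor after basal subtraction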
RORA act – activates the human nuclear receptor RORA | P35398 | CHO-K1 Gal4-RORA LBD luciferase reporter, luminescence; percent increase over mock-subtracted basal signal | activation, % at 10 µM | 65,000 compounds, 1.5% hits | AID 560;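 active means activation above the mean of all tested compounds plus 3 SD, cut at about 49% in these data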;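 further: 0% = DMSO-treated RORA cells and 100% = added signal equal to DMSO minus mock-transfected cells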
Target sequence (P35398 whole entry, looked up, the tested form may be a part): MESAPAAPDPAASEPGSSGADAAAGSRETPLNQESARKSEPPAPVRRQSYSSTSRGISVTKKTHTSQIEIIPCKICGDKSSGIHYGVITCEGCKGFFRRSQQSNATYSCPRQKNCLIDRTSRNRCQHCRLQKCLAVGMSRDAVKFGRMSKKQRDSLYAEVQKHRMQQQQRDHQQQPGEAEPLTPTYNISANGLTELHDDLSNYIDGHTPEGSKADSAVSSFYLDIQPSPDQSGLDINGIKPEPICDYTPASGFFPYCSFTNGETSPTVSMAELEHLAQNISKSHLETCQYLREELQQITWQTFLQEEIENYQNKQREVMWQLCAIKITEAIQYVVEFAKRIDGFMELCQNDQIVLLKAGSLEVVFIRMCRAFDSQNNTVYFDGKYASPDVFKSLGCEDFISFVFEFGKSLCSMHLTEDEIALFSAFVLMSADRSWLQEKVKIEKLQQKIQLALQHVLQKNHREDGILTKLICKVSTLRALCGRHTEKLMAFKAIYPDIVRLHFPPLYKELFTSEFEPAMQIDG
PKA kinase inh – blocks human protein kinase A activity. PKA Kemptide phosphorylation, Kinase-Glo ATP luminescence. inhibition, % at 6 µM. 65,000 compounds, 0.1% hits;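 active means inhibition above the screen-wide mean inhibition plus 3 SD, cut at about 21% in these data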
SF-1 act – activators of human nuclear receptor SF-1; 65,000 compounds, 1.9% hits; Q13285; activation, % at 10 µM; CHO-K1 Gal4-SF-1 LBD luciferase reporter; % increase over DMSO SF-1-specific signal;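 active means activation above the mean activation of all tested compounds plus 3 SD, cut at about 50% in these data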
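Assay system: CHO-K1 cells co-transfected with Gal4 DBD–human SF-1 LBD, 5xGal4 luciferase reporter / Input: 4,000 cells per well / Incubation: 20 h compound exposure at 37 °C after 1 h cell settling / Detection: SteadyLite luciferase luminescence / Control set: DMSO negative control and −SF1 background wells / Replication: one test per compound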
JNK3 inh – blocks human JNK3 kinase activity; purified JNK3 kinase activity, HTS; inhibition, % at 8 µM; 60,000 compounds, 0.61% hits; in the data active means inhibition above about 17%;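 further: 0% = DMSO and 100% = reference inhibitor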
ROCK2 blocker – inhibitors of human Rho kinase 2; O75116; purified ROCK2, Kinase-Glo ATP depletion luminescence; inhibition, % at 6 µM; 60,000 compounds, 0.35% hits;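 active means inhibition above the screen-wide mean inhibition plus 3 SD, cut at about 18% in these data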;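 further: plate controls were DMSO wells for no effect and Y-27632 control wells after no-enzyme background subtraction for full effect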
An asterisk follows results filed as active. Compounds with a hit are over-represented: about 3.4% of the library has one in this group of screens.

`CN(C)/C=N/c1nc2ccc3c(c2s1)CCCC3` gave MMP-13 inhibitor -1, RORA act 66*, PKA kinase inh 1, SF-1 act 59*, JNK3 inh 0 and ROCK2 blocker 4.
Screening C=CCOC(=O)c1sc(NC(=O)c2ccco2)nc1C returned MMP-13 inhibitor -6, RORA act 53*, PKA kinase inh 6, SF-1 act 93*, JNK3 inh -3 and ROCK2 blocker 1.
`O=C(Nc1ccccc1)c1ccc(F)c(S(=O)(=O)N2CCOCC2)c1` gave MMP-13 inhibitor -2, RORA act 15, PKA kinase inh 4, SF-1 act -9, JNK3 inh -3 and ROCK2 blocker 4.
Nc1nc(CSc2ncn(-c3ccccc3)n2)cs1 was read as MMP-13 inhibitor 5, RORA act 44, PKA kinase inh -6, SF-1 act 59*, JNK3 inh 8 and ROCK2 blocker 2.
For Nc1nc(-c2ccc3c(c2)OCCO3)cs1 the results were MMP-13 inhibitor 3, RORA act 50*, PKA kinase inh -2, SF-1 act 64*, JNK3 inh -8 and ROCK2 blocker -1.
For N#Cc1c(NCc2ccccc2)ccnc1NCc1cccnc1 the results were MMP-13 inhibitor 2, RORA act 6, PKA kinase inh 4, SF-1 act -33, JNK3 inh 75* and ROCK2 blocker 3.
`Cc1nc2cc(NC(=O)NCCC3=CCCCC3)ccc2o1` gave MMP-13 inhibitor -9, RORA act 73*, PKA kinase inh 7, SF-1 act 46, JNK3 inh 1 and ROCK2 blocker 5.
COc1ccc2oc(=O)c(C(=O)N3CCN(C45CC6CC(CC(C6)C4)C5)CC3)cc2c1 was read as MMP-13 inhibitor 3, RORA act 34, PKA kinase inh 9, SF-1 act -4, JNK3 inh 3 and ROCK2 blocker 3.
CC(=O)N(C)c1ccc(NC(=O)c2ccco2)cc1 was read as MMP-13 inhibitor 1, RORA act 33, PKA kinase inh -1, SF-1 act 50*, JNK3 inh -4 and ROCK2 blocker 0.
C=CCn1c(-c2ccc(N)cc2)nc2ccccc21 was read as MMP-13 inhibitor -147, RORA act 38, PKA kinase inh 8, SF-1 act 57*, JNK3 inh -2 and ROCK2 blocker 4.
Cc1ccc(CNC(=O)CCNC(=O)Cn2ccc3ccccc3c2=O)o1 was read as MMP-13 inhibitor 1, RORA act -6, PKA kinase inh -2 and SF-1 act -6.
Screening CCCn1c(=O)c2ccccc2n2c(SCCOc3ccccc3)nnc12 returned MMP-13 inhibitor -11, RORA act -16, PKA kinase inh 4, SF-1 act -7, JNK3 inh -9 and ROCK2 blocker 3.
O=C(NCCc1ccccc1)c1noc2c1CCCCC2 was read as MMP-13 inhibitor 4, RORA act 48, PKA kinase inh 3, SF-1 act 60*, JNK3 inh 1 and ROCK2 blocker 5.
O=C(O)c1n[nH]c2ccccc12 was read as MMP-13 inhibitor 6, RORA act -4, PKA kinase inh 1 and SF-1 act -6.
`O=C(NCC1CCCO1)c1cc(-c2ccccc2)on1` (stereo not drawn) gave MMP-13 inhibitor 5, RORA act 91*, PKA kinase inh -4, SF-1 act 68*, JNK3 inh -6 and ROCK2 blocker -1.
For O=C(COC(=O)c1ccc(S(=O)(=O)N2CCCC2)cc1)NCc1ccccc1 the results were MMP-13 inhibitor 0, RORA act -6, PKA kinase inh 3, SF-1 act 3, JNK3 inh -2 and ROCK2 blocker 6.
Cc1cccnc1Nc1nc(-c2ccc(O)cc2O)cs1 was read as MMP-13 inhibitor 0, RORA act -10, PKA kinase inh 10, SF-1 act 51*, JNK3 inh 7 and ROCK2 blocker 4.
`CCc1ccc(CCC(=O)Nc2nnc(C)s2)o1` gave MMP-13 inhibitor 0, RORA act -11, PKA kinase inh 10, SF-1 act 3, JNK3 inh 3 and ROCK2 blocker 7.

Source: PubChem BioAssay
